Measurements of several laboratories.
Lines come from different studies, so protocols differ.
TRIM24: Transcription intermediary factor 1-alpha (TRIM24, Homo sapiens, UniProt O15164)
PIK3C2B: Phosphatidylinositol 4-phosphate 3-kinase C2 domain-containing subunit beta (PIK3C2B, Homo sapiens, UniProt O00750)
KDM1A: Lysine-specific histone demethylase 1A (KDM1A, Homo sapiens, UniProt O60341)

CC(=O)N[C@H](C(=O)N[C@H](C(=O)N[C@@H](Cc1ccccc1)C(=O)N[C@H](C(=O)N[C@@H](CO)C(=O)N[C@@H](Cc1c[nH]c2ccccc12)C(=O)N[C@@H](CCC(=O)O)C(=O)N[C@@H](CCC(=O)O)C(=O)N[C@@H](Cc1ccc(O)cc1)C(=O)N[C@@H](CC(C)C)C(=O)N[C@@H](CC(=O)O)C(=O)N[C@@H](Cc1c[nH]c2ccccc12)C(=O)N[C@H](C(N)=O)C(C)C)[C@@H](C)O)C(C)C)[C@@H](C)O — kon (Proprotein convertase subtilisin/kexin type 9 (PCSK9, Homo sapiens, UniProt Q8NBP7); binding, SPR): 260000 M⁻¹ s⁻¹
Cc1cc2c(cc1N1C(=O)c3cccc4c(Cl)ccc(c34)C1=O)n(C)c(=O)n2C — ΔTm (SP140L (Homo sapiens, UniProt Q9H930); thermal stability, DSF; 10 µM): -1.4 °C
Oc1ccc(-c2nc(-c3ccncc3)c(-c3ccc(F)cc3)[nH]2)cc1 — ΔTm (TRIM24; thermal stability, DSF; 10 µM): -0.23 °C
Cc1ccc(C(=O)Nc2ccc(CN3CCN(C)CC3)c(C(F)(F)F)c2)cc1C#Cc1cnc2cccnn12 — remaining activity (PIK3C2B; enzyme activity, inhibitor; 23.5 nM): 90%
COC(=O)[C@@H]1Cc2c([nH]c3ccccc23)[C@H](c2ccc(OC)c(OC)c2)N1C(=O)CCl — inhibition (cGMP-specific 3',5'-cyclic phosphodiesterase (PDE5A, Homo sapiens, UniProt O76074); enzyme activity, inhibitor, FP; 50 µM): 48%
Cc1cnc(Nc2ccc(OCCN3CCCC3)cc2)nc1Nc1cccc(S(=O)(=O)NC(C)(C)C)c1 — ΔTm (Bromodomain-containing protein 3, BD2 (BRD3, Homo sapiens, UniProt Q15059); thermal stability, DSF; 10 µM): 3.4 °C
O=C(O)c1ccc(CN2CCC(CN[C@@H]3C[C@H]3c3ccccc3)CC2)cc1 — KI (inactivation) (KDM1A; enzyme activity, inhibitor): 2.14 µM
COc1cc2c(NC3CCN(C(C)C)CC3)nc(C3CCCCC3)nc2cc1OCCCN1CCCC1 — ΔTm (Histone-lysine N-methyltransferase EHMT1 (EHMT1, Homo sapiens, UniProt Q9H9B1); thermal stability, DSF; 100 µM): 8 °C
CN1CCN(C(=O)[C@H](CCCN[C@@H]2C[C@H]2c2ccc(F)cc2)NC(=O)c2ccc(-n3ccnn3)cc2)CC1 — KI (inactivation) (KDM1A; enzyme activity, inhibitor): 1.19 µM
C[S+]([O-])c1ccc(-c2nc(-c3ccncc3)c(-c3ccc(F)cc3)[nH]2)cc1 (stereo not drawn) — ΔTm (TRIM24; thermal stability, DSF; 10 µM): 1.4 °C
Nc1ncnc2occ(-c3ccc(NC(=O)Nc4cc(C(F)(F)F)ccc4F)cc3)c12 — remaining activity (PIK3C2B; enzyme activity, inhibitor; 20 µM): 99%
NS(=O)(=O)c1ccc(Nc2nc(-c3ccc(F)cc3)c3ccccc3n2)cc1 — remaining binding (ATPase family AAA domain-containing protein 2B (ATAD2B, Homo sapiens, UniProt Q9ULI0); binding, competition with immobilised ligand; 1 µM): 76%
